Experimental data: ChEMBL document CHEMBL1122969, “Spiro[4.5] and spiro[4.6] carboxylic acids: cyclic analogues of valproic acid. Synthesis and anticonvulsant evaluation” (J Med Chem, 1985)

Experiments:
[1] = test system: Mus musculus; assay: Anticonvulsant activity against Subcutaneous pentylenetetrazole test at dose 600 mg/kg at 4 hr; assay type: functional
Procedure, shortened: (§1)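 Phase I mouse screen. Compound was suspended in 30% polyethylene glycol 400 and given by intraperitoneal injection at 30, 100, 300 or 600 mg/kg. Testing was at 30 min and 4 h (maximal electroshock or subcutaneous pentylenetetrazol), with rotorod toxicity scored alongside. Scored as animals protected/tested; toxicity was flagged at the 0.5 h or 4 h check.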

[2] = test system: Mus musculus; assay: Anticonvulsant activity against Bicucullin (3.75 mg/kg) induced tonic seizure at dose 300 mg/kg subcutaneously at pretreatment time of 30 min.; assay type: functional; details: route subcutaneous
Procedure, shortened: (§2)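 CF1 mice (Sprague–Dawley) were given the compound sc in 30% polyethylene glycol 400, with vehicle-injected controls. After the stated pretreatment interval, at the time of peak effect, bicuculline 3.75 mg/kg was injected sc; this dose gives clonic and tonic seizures and death in all controls. Clonic seizure = at least one 5-s clonic spasm episode. Tonic seizure = hindlimb flexion then extension. Scored as mice protected/tested plus mean ± SD onset, minutes.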

[3] = test system: Mus musculus; assay: Anticonvulsant activity against Subcutaneous pentylenetetrazole test at dose 300 mg/kg at 0.5 hr; assay type: functional; procedure, shortened: as §1
[4] = test system: Mus musculus; assay: Anticonvulsant activity against neurologic toxicity test at dose 600 mg/kg at 4 hr; assay type: organism-based; parameters: dose 600 mg/kg; details: in vivo
Procedure, shortened: (§3)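 Mice got the compound as a suspension in 30% polyethylene glycol 400 by ip injection (30, 100, 300, 600 mg/kg) 30 min or 4 h before the rotorod neurological toxicity test. The value is the number of animals showing toxicity over the number tested.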

[5] = test system: Mus musculus; assay: Anticonvulsant activity against neurologic toxicity test at dose 300 mg/kg at 0.5 hr; assay type: organism-based; parameters: dose 300 mg/kg; details: in vivo; procedure, shortened: as §3
[6] = test system: Mus musculus; assay: Anticonvulsant activity against neurologic toxicity test at dose 600 mg/kg at 0.5 hr; assay type: organism-based; parameters: dose 600 mg/kg; details: in vivo; procedure, shortened: as §3
[7] = Phase II qualification against neurotoxicity administered subcutaneously was reported.; assay type: toxicity, organism-based; details: mouse, in vivo, sc
Procedure, shortened: (§4)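 Mice were used. scMet ED50 and rotorod TD50 came from groups of 6–12 mice dosed over a range until at least three points fell within 10–90% protection or minimal neurotoxicity. Both were read at the time of peak effect, 0.5 h. ED50, TD50 and 95% confidence intervals were obtained from a plot by the Litchfield–Wilcoxon method. PI = TD50/ED50.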

[8] = test system: Mus musculus; assay: Anticonvulsant activity against Bicucullin (3.75 mg/kg) induced clonic seizure at dose 300 mg/kg subcutaneously at pretreatment time of 30 min.; assay type: functional; details: route subcutaneous; procedure, shortened: as §2
[9] = test system: Mus musculus; assay: Phase II qualification against administered subcutaneously was reported.; assay type: functional; details: sc; procedure, shortened: as §4
[10] = Protective index is the ratio of TD50 to that of ED50; assay type: ADME; details: read-out: Protective index; procedure, shortened: as §4
[11] = test system: Mus musculus; assay: Anticonvulsant activity against Bicucullin (3.75 mg/kg) induced death at dose 300 mg/kg subcutaneously at pretreatment time of 30 min.; assay type: ADME, organism-based; parameters: dose 300 mg/kg, route subcutaneous; details: in vivo, sc
[12] = test system: Mus musculus; assay: Anticonvulsant activity against Maximal electroshock seizure at dose 600 mg/kg at 4 hr; assay type: functional; procedure, shortened: as §1
[13] = test system: Mus musculus; assay: Anticonvulsant activity against Maximal electroshock seizure at dose 600 mg/kg at 0.5 hr; assay type: functional; procedure, shortened: as §1
[14] = test system: Mus musculus; assay: Anticonvulsant activity against Maximal electroshock seizure at dose 300 mg/kg at 4 hr; toxic; assay type: ADME, organism-based; parameters: dose 300 mg/kg; details: in vivo; procedure, shortened: as §1
[15] = test system: Mus musculus; assay: Anticonvulsant activity against neurologic toxicity test at dose 300 mg/kg at 4 hr; assay type: organism-based; parameters: dose 300 mg/kg; details: in vivo; procedure, shortened: as §3
[16] = test system: Mus musculus; assay: Anticonvulsant activity against Subcutaneous pentylenetetrazole test at dose 300 mg/kg at 4 hr; assay type: functional; procedure, shortened: as §1
[17] = test system: Mus musculus; assay: Anticonvulsant activity against Subcutaneous pentylenetetrazole test at dose 600 mg/kg at 0.5 hr; assay type: functional; procedure, shortened: as §1
[18] = test system: Mus musculus; assay: Anticonvulsant activity against Maximal electroshock seizure at dose 300 mg/kg at 0.5 hr; assay type: functional; procedure, shortened: as §1
[19] = test system: Mus musculus; assay: Anticonvulsant activity against Maximal electroshock seizure at dose 300 mg/kg at 4 hr; assay type: functional; procedure, shortened: as §1
[20] = test system: Mus musculus; assay: Anticonvulsant activity against Bicucullin (3.75 mg/kg) induced tonic seizure at dose 200 mg/kg subcutaneously at pretreatment time of 15 min.; assay type: functional; details: route subcutaneous, in the assay text read “pretreatment time of 30 min” for “pretreatment time of 15 min”; procedure, shortened: as §2
[21] = test system: Mus musculus; assay: Anticonvulsant activity against Maximal electroshock seizure at dose 300 mg/kg at 0.5 hr; toxic; assay type: ADME, organism-based; parameters: dose 300 mg/kg; details: in vivo; procedure, shortened: as §1
[22] = test system: Mus musculus; assay: Anticonvulsant activity against Bicucullin (3.75 mg/kg) induced clonic seizure at dose 200 mg/kg subcutaneously at pretreatment time of 30 min.; assay type: functional; details: route subcutaneous; procedure, shortened: as §2
[23] = test system: Mus musculus; assay: Anticonvulsant activity against Bicucullin (3.75 mg/kg) induced death at dose 200 mg/kg subcutaneously at pretreatment time of 30 min.; assay type: ADME, organism-based; parameters: dose 200 mg/kg, route subcutaneous; details: in vivo, sc

Work on `O=C(O)C1(C(=O)O)CCC2(CCCCCC2)C1` yielded a No. protected/tested [1] of 0, an Average onset [2] of 12 min and a No. protected/tested [3] of 1. It also gave a No. toxicity/tested [4] of 2, a No. toxicity/tested [5] of 0 and a No. toxicity/tested [6] of 3. The TD50 [7] was 275 mg/kg, the Average onset [8] was 9 min and the ED50 [9] was 194 mg/kg. For the same compound, the selectivity ratio [10] was 1.4, the Average onset [11] was 13 min and the No. protected/tested [12] was 0. For the same compound, the No. protected/tested [13] was 0, the No. protected/tested [14] was 0 and the No. toxicity/tested [15] was 0. For the same compound, the No. protected/tested [16] was 0, the No. protected/tested [17] was 1 and the No. protected/tested [18] was 0.
Compound `O=C(O)C1(C(=O)O)CCC2(CCCCC2)C1` has a No. protected/tested [1] of 0, a No. protected/tested [19] of 0 and a No. protected/tested [3] of 0. For the same compound, the No. toxicity/tested [4] was 2, the No. toxicity/tested [5] was 0 and the No. toxicity/tested [6] was 0. The No. protected/tested [12] was 0, the No. protected/tested [13] was 0 and the No. toxicity/tested [15] was 0. The No. protected/tested [16] was 0, the No. protected/tested [17] was 1 and the No. protected/tested [18] was 0.
Work on `O=C(O)C1CCC2(CCCCC2)C1` (configuration not stated) yielded a No. protected/tested [1] of 0, an Average onset [20] of 11 min and a No. protected/tested [19] of 0. For the same compound, the No. protected/tested [3] was 1, the No. toxicity/tested [4] was 0 and the No. toxicity/tested [5] was 3. For the same compound, the No. toxicity/tested [6] was 4, the No. protected/tested [21] was 1 and the Average onset [22] was 8 min. For the same compound, the No. protected/tested [12] was 0, the No. protected/tested [13] was 0 and the No. toxicity/tested [15] was 0. For the same compound, the Average onset [23] was 12 min, the No. protected/tested [16] was 0 and the No. protected/tested [17] was 1.
Compound `O=C(O)CC1CCC2(CCCCCC2)C1` (configuration not stated) has a No. protected/tested [1] of 1, a No. protected/tested [3] of 1 and a No. toxicity/tested [4] of 0. For the same compound, the No. toxicity/tested [5] was 3, the No. toxicity/tested [6] was 4 and the No. protected/tested [21] was 1. The No. protected/tested [12] was 0, the No. protected/tested [13] was 1 and the No. protected/tested [14] was 0. For the same compound, the No. toxicity/tested [15] was 0, the No. protected/tested [16] was 0 and the No. protected/tested [17] was 1.
